Source: ChEMBL document CHEMBL5036345, “Identification of a dual acting SARS-CoV-2 proteases inhibitor through in silico design and step-by-step biological characterization” (Eur J Med Chem, 2021)
Where a SMILES comes first, the peptide text is derived from it. [ ]: non-standard residue; d: D form. The star is where a group is joined. AllylGly = C=CC[C@H](N)C(=O)O; Boc = CC(C)(C)OC(=O)*; NHBn = c1ccc(CN*)cc1; NHtBu = CC(C)(C)N*; ClAc = O=C(CCl)*

What was measured:
SARS-CoV-2 [1] = test: Antiviral activity against Severe acute respiratory syndrome coronavirus 2 UC-1075 infected in African green monkey Vero cells assessed as reduction in plaque formation measured after 5 days by microscopic analysis; assay type: functional, organism-based; details: Severe acute respiratory syndrome coronavirus 2, UC-1075, Vero, 120 h
Vero = test: Cytotoxicity against African green monkey Vero cells assessed as reduction in cell viability by coulter counter method; assay type: cell-based; details: chlorocebus sabaeus
Outline: (§1)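 Vero cells were treated with a compound dilution series in DMEM 2% FCS for 5 days at 37 °C, in parallel with the antiviral assay. MCC is the lowest concentration giving a microscopically detectable change in morphology. CC50 is the concentration halving cell number in mock-infected cultures, counted by Coulter counter.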

[2] = Cytotoxicity against African green monkey Vero cells assessed as effect on cell morphology by microscopic analysis; assay type: cell-based; details: chlorocebus sabaeus; outline: as §1
[3] = Inhibition of SARS CoV-2 main protease using DABCYL-KTSAVLQ1SGFRKM-E(EDANS)-NH2 as substrate preincubated for 30 mins followed by substrate addition and measured after 4 hrs by multimode microplate reader assay; design: species or system Severe acute respiratory syndrome coronavirus 2
SARS-CoV-2 [4] = test: Antiviral activity against Severe acute respiratory syndrome coronavirus 2 UC-1074 infected in African green monkey Vero cells assessed as reduction in plaque formation measured after 5 days by microscopic analysis; assay type: functional, organism-based; details: Severe acute respiratory syndrome coronavirus 2, UC-1074, Vero, 120 h
Spike glycoprotein = Spike glycoprotein (Severe acute respiratory syndrome coronavirus 2, UniProt P0DTC2); test: Binding affinity to CM5 sensor chip immobilized SARS-CoV-2 spike glycoprotein assessed as dissociation constant by SPR analysis
Outline: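 Spike protein (1.25 μM in 10 mM sodium acetate, pH 4.59) was amine-coupled to about 11500 RU, with the first channel as reference. Running buffer was 10× diluted HBS-P plus 5% DMSO. Compounds at 0.75–100 μM were injected at 25 °C and 20 μL/min, with 90 s association and 600 s dissociation. Runs were in triplicate; KD came from a global 1:1 fit.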

[5] = Inhibition of SARS CoV-2 papain-like protease using Z-Arg-Leu-Arg-Gly-Gly-AMC as substrate preincubated for 30 mins followed by substrate addition and measured after 50 mins by multimode plate reader method; design: species or system Severe acute respiratory syndrome coronavirus 2

SMILES | EC50 (SARS-CoV-2 [1]) [µM] | CC50 (Vero) [µM] | MCC [2] [µM] | IC50 [3] [µM] | EC50 (SARS-CoV-2 [4]) [µM] | Kd (Spike glycoprotein) [µM] | IC50 [5] [µM]
C=CC[C@H](NC(=O)CCl)C(=O)N[C@@H](Cc1c[nH]c2ccccc12)C(=O)NCc1ccccc1 (ClAc-[AllylGly]-Trp-NHBn) | 1.37 | 38.7 | 100 | 1.72 | 0.32 | > 25 | 0.67
CC(C)C[C@H](NCc1ccc(-c2ccccc2)cc1)C(=O)N[C@@H](Cc1c[nH]c2ccccc12)C(=O)NC(C)(C)C | > 4 | 10.6 | 20 | 1.73 | > 4 | > 25 | > 25
COC(=O)c1ccc2c(c1)c(CN(CCc1ccc(-c3ccccc3)cc1)Cc1ccccc1)cn2CC(C)C | 0.44 | 31.5 | 100 | > 25 | 5.98 | 3.26 | > 25
C#CC[C@H](NCCC)C(=O)N[C@@H](Cc1c[nH]c2ccccc12)C(=O)NCc1ccc(-c2ccccc2)cc1 | > 20 | 42.4 | > 100 | 22.7 | > 20 |  | > 25
CC(C)(C)NC(=O)[C@H](Cc1c[nH]c2ccccc12)NC(=O)[C@@H]1CCCN1C(=O)OC(C)(C)C (Boc-Pro-Trp-NHtBu) | > 100 | > 100 | > 100 | 5.01 | > 100 | > 25 | > 25
CCC(CC)COC(=O)[C@H](C)N[P@](=O)(OC[C@H]1O[C@@](C#N)(c2ccc3c(N)ncnn23)[C@H](O)[C@@H]1O)Oc1ccccc1 | 0.61 | > 40 | > 40 |  | 0.87 |  | 
C#CC[C@H](NCc1ccccc1)C(=O)N[C@@H](Cc1c[nH]c2ccccc12)C(=O)NCc1ccc(-c2ccccc2)cc1 | 10.9 | 51.5 | ≥ 100 | 2.86 | 8.94 |  | > 25
C#CC[C@H](NC(=O)OC(C)(C)C)C(=O)N(Cc1ccccc1)Cc1cn(C)c2ccc(C(=O)OC)cc12 | 20 | 8.09 | 100 | > 25 | 4 | 11.4 | > 25
C#CC[C@H](NCc1ccc(-c2ccccc2)cc1)C(=O)N[C@@H](Cc1c[nH]c2ccccc12)C(=O)NC(C)(C)C | > 4 | 4.67 | 20 | > 25 | > 4 | > 25 | > 25
C=CC[C@H](NCc1ccccc1)C(=O)N[C@@H](Cc1c[nH]c2ccccc12)C(=O)NCc1ccc(-c2ccccc2)cc1 | > 20 | 78.4 | > 100 | > 25 | 63.1 | > 25 | > 25
CC(C)C[C@H](NCc1ccc(-c2ccccc2)cc1)C(=O)N[C@@H](Cc1c[nH]c2ccccc12)C(=O)NCc1ccccc1 | > 4 | 34.7 | > 20 | 23.6 | > 4 |  | > 25
CC(C)(C)NC(=O)[C@H](Cc1c[nH]c2ccccc12)NC(=O)[C@H](Cc1ccccc1)NCc1ccc(-c2ccccc2)cc1 | 2.01 | 1.49 | > 100 | > 25 | 2.19 | 19 | > 25
